PfG6PD inh: PfG6PD (Plasmodium falciparum) enzyme inhibition. PfGluPho enzyme, NADPH resazurin-diaphorase fluorescence. 350,000 tested, 0.78% active. inhibition, % at 20 µM;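 active = inhibition reaching at least a set limit at 20 µM in the primary screen, cut at about 59% in these data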;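 also: 0% = DMSO wells with substrate and 100% = DMSO wells lacking glucose-6-phosphate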
HKDC1 inh: blocks human hexokinase HKDC1 activity. recombinant HKDC1, G6PDH/diaphorase resazurin coupled fluorescence. inhibition, % at 20 µM. 340,000 tested, 0.16% active;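 active = inhibition above about 35% when tested at 20 µM, limit read from the data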;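 also: plate controls were DMSO wells with enzyme for no effect and DMSO wells lacking enzyme for full effect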
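Test system: HK5 enzyme. Quantity: 5 µg/mL HK5 final. Reagent: glucose and ATP substrates. Schedule: 90 min reaction incubation at room temperature, dark. Technique: resazurin-to-resorufin fluorescence via G6PDH and diaphorase coupling, 525/613 nm. Control set: DMSO wells with and without enzyme mix.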
ATG4B inhibitor: blocks human ATG4B protease cleavage of LC3 substrate. ATG4B cleavage of LC3-PLA2, NBD-HPC fluorescence, 1 h. inhibition, % at 8.33 µM. 340,000 tested, 0.51% active; in the data active = inhibition above about 40%
PKA-R1A act: activators of PKA-R1A complex; activation, % at 11.4 µM; PKA-R1A dissociation, Cy5-IP20 fluorescence polarization; scaled: DMSO 0%, 113 µM cGMP 100%; 340,000 tested, 0.083% active;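 active = percent activation above the mean of all tested compounds plus 3 SD, cut at about 19% in these data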;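 also: higher means more PKAc released from R1A so a rise in polarization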
PKA-R2B act: PKA-R2B complex activation; P22694+P31323; PKA-R2B holoenzyme dissociation, Cy5-IP20 fluorescence polarization; R2B truncated from residue 108, S112A mutant; 0% DMSO only, 100% 113 µM cGMP; activation, % at 11.4 µM; 340,000 tested, 0.079% active; AID 504700;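 active = activation above a cutoff set at the mean over all compounds plus 3 SD, cut at about 18% in these data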;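 also: higher means more holoenzyme dissociation and a rise in polarization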
Target sequence (P31323 whole entry, looked up, other chains not shown, the tested form may be a part): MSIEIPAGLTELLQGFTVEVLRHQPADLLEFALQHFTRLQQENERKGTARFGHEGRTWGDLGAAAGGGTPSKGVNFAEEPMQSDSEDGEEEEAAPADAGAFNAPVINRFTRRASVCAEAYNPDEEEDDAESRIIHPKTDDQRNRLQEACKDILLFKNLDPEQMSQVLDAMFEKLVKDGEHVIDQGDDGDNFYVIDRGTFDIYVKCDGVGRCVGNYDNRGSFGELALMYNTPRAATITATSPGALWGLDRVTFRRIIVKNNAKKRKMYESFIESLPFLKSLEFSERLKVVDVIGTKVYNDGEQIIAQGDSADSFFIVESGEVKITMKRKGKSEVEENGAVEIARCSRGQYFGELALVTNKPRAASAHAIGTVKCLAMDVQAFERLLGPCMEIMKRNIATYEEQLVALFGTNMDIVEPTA
T cell modulator: T cell immune modulation candidate; 2C CD8+ T cell-vesicle binding, flow cytometry; active compounds read low; response (vesicle binding), % at 7 µM; 330,000 tested, 0.068% active; AID 2052;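 active = response, share of CD8 T cells binding vesicles, and their 90th percentile fluorescence all below set limits, cut at about 80% in these data, passing the limit was not always enough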;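 also: values below 100% mean blocked vesicle binding to the CD8+ T cells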
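Test system: purified 2C TCR transgenic mouse naive CD8+ T cells. Probe or stimulus: QL9-peptide-loaded Drosophila micro-vesicles bearing Ld, ICAM-1 and B7-1. Incubation: binding step 1.5 h, 37 °C, antibody labelling 20 min, ice. Measured by: flow cytometry of vesicle-bound cells.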
PfG6PD confirm: PfG6PD inhibition, single-dose confirmed; inhibition, % at 20 µM; shares compounds with PfG6PD inh; 2,400 tested, 34% active; recombinant PfGluPho, NADPH-diaphorase-resazurin fluorescence;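 active = inhibition of at least 50% at 20 µM in any single replicate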;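 also: 0% = DMSO with substrate and 100% = DMSO lacking glucose-6-phosphate substrate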
Diaphorase 10uM: counter-screen for P. falciparum G6PD inhibitors: diaphorase inhibitors, oxidizers | AID 504862 | inhibition, % at 20 µM | 820 tested, 39% active | shares compounds with PfG6PD inh | diaphorase-coupled resazurin reduction, fluorescence, NADPH 10 uM;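 active = average inhibition reaching 50% or more with the compound at 20 µM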;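 also: resorufin red fluorescence formed as diaphorase reduces resazurin using NADPH; 0% = DMSO with enzyme and 100% = DMSO without enzyme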
Diaphorase 30uM: inhibits diaphorase or oxidizes, flagging false PfG6PD hits; shares compounds with PfG6PD inh; Diaphorase/resazurin coupled assay, resorufin fluorescence, 30 uM NADPH; inhibition, % at 20 µM; 820 tested, 29% active;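 active = inhibition averaging 50% or more, tested at 20 µM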;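 also: 0% = DMSO with enzyme and 100% = DMSO wells lacking diaphorase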
Active calls of the source: *; . = no result given; ! = not active in a repeat. The list is not random: actives were taken first. Their share in the collection is about 1.6%.

SMILES	PfG6PD inh	HKDC1 inh	ATG4B inhibitor	PKA-R1A act	PKA-R2B act	T cell modulator	PfG6PD confirm	others
Cc1ccc2cc(/C=C(\C#N)C(N)=O)c(N3CCCCC3)nc2c1	23	9	-6	-13	-7	136	.
C[C@H](CO)N1C[C@H](C)[C@@H](CN(C)C(=O)Nc2ccc(C(F)(F)F)cc2)Oc2c(cccc2N(C)C)C1=O	82*	-1	-23	-16	-3	402	64*	Diaphorase 10uM=54*;Diaphorase 30uM=48
CC(SC1=NCCN1S(=O)(=O)c1ccccc1)c1ccccc1 (stereo not drawn)	62*	10	-7	-4	-12	270	24
O=C(O)c1ccc2c(=O)n(-c3ccc(F)cc3)c(=S)[nH]c2c1	-13	-9	0	5	0	83	.
O=C1Nc2ccccc2C(=O)C1(Cl)Cc1ccccc1 (stereo not drawn)	70*	7	-3	3	-2	255	66*	Diaphorase 10uM=-2;Diaphorase 30uM=-6
Cc1ccc(C)c2c1cc(C)c1nnc(SCC(=O)NCc3ccc4c(c3)OCO4)n12	94*	-8	-24	-1	-3	168	84*	Diaphorase 10uM=93*;Diaphorase 30uM=70*
CCN(CC(=O)Nc1ccc(OC)cc1)C(=O)CN1C(=O)NC(C)(c2ccc3ccccc3c2)C1=O (stereo not drawn)	-3	-6	-24	-14	-11	180	.
CC(Sc1ccc(S(=O)(=O)N2CCOCC2)cn1)c1ccccc1Cl (stereo not drawn)	48	8	-2	2	4	352	4
O=[N+]([O-])c1cc(-c2ccc(C(=S)N3CCOCC3)o2)ccc1Cl	69*	14	-7	-6	-10	330	41
COc1ccccc1NS(=O)(=O)c1cc(N)ccc1N1CCCC1	70*	-2	-7	9	4	226	22
O=C(Nc1ccc(Cl)cc1)c1ccc(-n2cncn2)c([N+](=O)[O-])c1	84*	2	2	-1	1	358	35
COc1ccc(NC(=O)CC(C)C)c([N+](=O)[O-])c1	2	4	4	5	-10	141	.
Cc1ccc(-n2nc(C(=O)N3CCOCC3)cc2-c2ccc(Cl)cc2)cc1	60*	5	-3	7	-8	200	35
COc1cc(SC)ccc1C(=O)Nc1ccc(C)cc1	61*	-10	-5	-4	-5	430	22
S=c1[nH]nc(-c2ccc3ccccc3n2)n1-c1ccccc1Cl	63*	1	-1	-2	-2	361	48
N#Cc1cc(-c2ccccc2)nn1-c1ccccc1	80*	31	-9	1	4	574	34
Oc1ccc(N2CCN(C(=S)NCCc3ccccc3)CC2)cc1	67*	7	-3	-11	-1	171	11
C=CCNC(=O)c1sc(=S)n(-c2ccc(C(=O)OCC)cc2)c1N	68*	-11	2	6	-5	77	34
Cc1ccc(NS(=O)(=O)c2cc(Br)cnc2N)c(Cl)c1	-17	0	8	0	-8	320	.
CCOC(=O)c1ccc(-n2c(N)c(C(=O)NCc3ccco3)sc2=S)cc1	83*	-12	-14	-6	-1	538	38
CCOC(=O)c1ccc2c(c1)nc(SC(C)C(=O)NCC1CCCO1)n2CC (stereo not drawn)	-6	1	7	-12	13	201	.
CCOC(=O)c1ccc(OCC2NCCc3cc(OC)c(OC)cc32)cc1 (stereo not drawn)	-3	-1	-2	-4	2	550	.
CC(=O)Nc1cccc(/C(C)=N/Nc2ccc(S(=O)(=O)Nc3ccccc3C(=O)O)cc2[N+](=O)[O-])c1	-47	7	23	1	-3	.	.
CNS(=O)(=O)c1ccc2nc(NC(=O)c3ccc(N4C(=O)CCC4=O)cc3)sc2c1	64*	0	-17	-7	0	134	41
CC1(OC(=O)CCc2ccccc2)C(=O)C=C2C=C(c3ccc(C#N)cc3)N(C3CCCCC3)C=C2C1=O (stereo not drawn)	75*	21	-8	2	4	540	26
SMILES	PfG6PD inh	HKDC1 inh	ATG4B inhibitor	PKA-R1A act	PKA-R2B act	T cell modulator	PfG6PD confirm	others
Oc1ccc(N2CCN(c3nc(-c4cccs4)nc4ccccc34)CC2)cc1	60*	9	-11	-2	-7	99	6
O=C1c2c(O)ccc(O)c2C(=O)c2c(NCCNCCO)ccc(NCCNCCO)c21	62*!	4	10	-21	-17	562	11
COC(=O)Nc1ccc(SCC(=O)c2cccc([N+](=O)[O-])c2)cc1	42	-1	-13	-10	-11	217	.
COc1ccc(NCc2cc3cc(OC)ccc3[nH]c2=O)cc1	73*	5	6	-12	-6	317	26
Cc1ccccc1OCC(=O)OCC(=O)NC1CCCC1	1	.	.	-3	2	.	.
COc1ccc(-c2noc(=O)n2Cc2ccccc2Cl)cc1	-1	-5	-6	-4	-9	601	.
CC1(OC(=O)CCc2ccccc2)C(=O)C=C2C=C(c3ccc(C#N)cc3)N(CCc3c[nH]c4ccccc34)C=C2C1=O (stereo not drawn)	79*	30	-4	-2	-16	428	27
COc1ccccc1C(CNC(=O)CCNS(=O)(=O)c1ccc(Br)cc1)N1CCCC1 (stereo not drawn)	-4	-10	-1	-4	-7	.	.
CCOC(=O)c1c(SCCN2CCCCC2)n(-c2ccccc2)c(=S)n(-c2ccccc2)c1=O	12	-4	-6	-2	-3	.	.
CCOc1ccc2c(c1)n([O-])c1c([n+]2=O)CCCC1	99*	7	-2	-11	-1	.	4
C=CCNC(=S)NCC1COc2ccccc2O1 (stereo not drawn)	-5	9	0	-8	-19	106	.
COC(=O)c1c(C)n(-c2ccc(C)cc2)c2ccc(O)cc12	23	0	-3	-4	-10	378	.
Cc1ccc(C)c(-n2c3nc(=O)n(C)c(=O)c-3cc3ccccc32)c1	-8	3	10	11	8	191	.
O=C(Nc1ccc(N2CCOCC2)cc1)c1ccc2nc(-c3ccco3)c(-c3ccco3)nc2c1	14	-3	11	-5	2	301	.
O=C(COc1cccc2ccccc12)N/N=C/c1ccccc1OCc1ccc(C(=O)O)cc1	77*	4	-7	-5	-7	173	45
CCN(CC(=O)Nc1ccc(NC(C)=O)cc1)C(=O)C1CC1	-23	.	.	-3	-17	.	.

From PubChem
